The record followed here is PubChem BioAssay.

Broadly, the inhibition is the change of the read-out against control, counted positive when it falls.

Structures are written as SMILES. Activity calls are given as the source filed them.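 How the source made its calls, unless noted: active means inhibition at or above 50% at 10 µM; inactive means inhibition below 50%.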

Assay [1] can be described thus: inhibitors of TNFa-induced NFkB p65 translocation, primary screen, imaging, HUVEC, MLSMR starter and 10KST1 sets (AID 438;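 active means inhibition above 20% together with a positive visual image hit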;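 further: compound added about 3h40 before a 20 min TNFalpha stimulation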;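 on inhibition: signal is the nuclear over cytoplasmic p65 intensity ratio per well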). The following applies: HUVEC TNFa-induced p65 nuclear translocation; cell count: measured here: nuclei count (cytotoxicity indicator), at 2.08 µM; inhibition: at 2 µM, stronger effect = higher value, 0% TNFa-plus-vehicle, 100% no-TNFa wells.
The nature of assay [2]: inhibitors of mutant huntingtin aggregation, primary screen, imaging, exon1htt(103Q)mCFP cells, high-content imaging (AID 483;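 active means visual image review flags a hit and inhibition of aggregation exceeds 20%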;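 further: compound exposure lasted 3 days before fixation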;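 on nuclei count: percent of the per-plate median nuclei count of sample wells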). The note with it: exon1htt(103Q)mCFP cell line, aggregate imaging, at 2 µM; inhibition of aggregation: stronger effect = higher value; nuclei count: measured here: cell count, toxicity.
Assay [3] can be described thus: inhibitors of E-selectin induction by TNFa, primary screen, imaging, HUVEC, immunofluorescence, MLSMR starter and 10KST1 sets (AID 487;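 active means visually confirmed hit in the image check and inhibition above 20%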;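 on inhibition: signal is fraction of cell area covered by stained E-selectin grains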;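 on nuclei count: 100% = median nuclei count of all wells on the same plate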). The note with it: HUVEC TNFalpha-induced E-selectin immunofluorescence imaging, at 2 µM; inhibition: stronger effect = higher value; nuclei count: measured here: cell number, toxicity.
For assay [4], the target named is Voltage-gated potassium channel subunit beta-2 (Rattus norvegicus) (UniProt P62483). The assay can be described thus: KvBeta enzyme negative modulators, primary screen, biochemical, NADPH fluorescence (AID 622;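 active means fluorescence slope higher than the sample average by over 3 SD, cut at about -0.22 in these data, passing the limit was not always enough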;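 further: slope of raw intensity against log time taken from 70 to 1610 s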). The note with it: recombinant KvBeta, 4-cyanobenzaldehyde reduction, at 10 µM, stronger effect = higher value.
Voltage-gated potassium channel subunit beta-2 (Rattus norvegicus), sequence (P62483 whole entry, looked up): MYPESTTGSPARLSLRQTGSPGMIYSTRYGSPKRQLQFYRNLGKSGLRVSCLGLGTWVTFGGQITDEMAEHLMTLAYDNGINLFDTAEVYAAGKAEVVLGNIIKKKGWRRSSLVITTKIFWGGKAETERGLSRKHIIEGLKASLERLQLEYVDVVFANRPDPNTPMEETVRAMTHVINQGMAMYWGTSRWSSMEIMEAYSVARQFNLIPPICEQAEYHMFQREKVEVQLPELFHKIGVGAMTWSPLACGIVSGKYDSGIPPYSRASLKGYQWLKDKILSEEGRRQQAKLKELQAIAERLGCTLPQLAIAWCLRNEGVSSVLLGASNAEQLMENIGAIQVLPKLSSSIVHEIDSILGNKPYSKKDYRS
Assay [5] has the same target. Kind of assay: KvBeta positive modulators, primary screen, biochemical, NADPH fluorescence (AID 623;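 active means NADPH fluorescence slope more negative than the mean of all samples by about 3 SD, 99.7% confidence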;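 further: fluorescence intensity change per second fitted from 20 to 320 s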). The note with it: Recombinant KvBeta, NADPH fluorescence decrease slope, 10 min; at 10 µM; stronger effect = lower value.
In assay [6] the target is Muscarinic acetylcholine receptor M4 (Homo sapiens) (UniProt P08173). Kind of assay: compounds altering M4/GIRK thallium flux, either direction, primary screen, M4 allosteric agonist project, cell-based, HEK293 M4/GIRK, BTC-AM (AID 625;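 active means fluorescence slope after compound addition differing from the mean of all tested samples at 99.7% confidence, mostly higher but some lower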;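 further: thallium influx through GIRK channels coupled to M4 in HEK293 cells with BTC-AM dye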). The note with it: at 10 µM, actives lie on both sides. The procedure, abridged: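 System: HEK293 cells with M4 receptor and GIRK channels | Incubation: Cells overnight at 37 °C, BTC-AM loading 1 h, reads 2 min total | Technique: Kinetic BTC-AM fluorescence sampled at 1 Hz, 10 s pre-addition baseline | Measure: Post-addition slope, 15–24 s, of baseline-normalized fluorescence | Control set: Carbachol positive, DMSO negative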
Muscarinic acetylcholine receptor M4 (Homo sapiens), sequence (P08173 whole entry, looked up): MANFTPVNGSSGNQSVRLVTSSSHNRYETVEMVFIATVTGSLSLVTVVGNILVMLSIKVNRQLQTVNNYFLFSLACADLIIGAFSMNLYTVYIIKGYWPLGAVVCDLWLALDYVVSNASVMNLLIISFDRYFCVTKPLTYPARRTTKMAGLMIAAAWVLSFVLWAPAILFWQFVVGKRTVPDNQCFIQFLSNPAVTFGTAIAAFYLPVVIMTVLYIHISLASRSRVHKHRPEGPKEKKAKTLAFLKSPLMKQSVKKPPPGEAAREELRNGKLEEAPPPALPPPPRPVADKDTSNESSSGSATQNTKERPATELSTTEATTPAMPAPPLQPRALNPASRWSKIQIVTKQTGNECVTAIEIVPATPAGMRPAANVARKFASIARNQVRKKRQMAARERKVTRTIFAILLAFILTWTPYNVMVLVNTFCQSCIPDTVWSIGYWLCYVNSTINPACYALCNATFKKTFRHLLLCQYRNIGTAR

The nature of assay [7]: inhibitors of Sendai virus-induced IRF3 signaling, primary screen, TLR/RLR signaling modifier project, cell-based, Sendai virus stimulus, luciferase, 10K MLSCN set (AID 602276).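 Further: firefly luciferase from ISG56 promoter only with Renilla not read in this screen; 0% = Sendai virus plus DMSO and 100% = medium plus DMSO without virus.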 The following applies: HEK293 RL24 IRF3 luciferase reporter, at 10 µM, stronger effect = higher value.
The nature of assay [8]: inhibitors of poly I:C-induced TLR3 signaling, primary screen, cell-based, poly I:C stimulus, luciferase, 10K MLSCN set (AID 602277;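 active means inhibition of the reporter signal at or above 50%; inactive means inhibition below 50%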). The note with it: HEK293-TLR3 RL24 IRF3 luciferase reporter, at 10 µM, stronger effect = higher value. (In general: In a reporter assay the amount or activity of a reporter protein is the signal.)

In the case of `CC(=O)c1cc(-c2ccccc2)n(CC(=O)N2CCN(C3CCCC3)CC2)c1C`, in assay [1], the cell count amounted to 407. Besides, the inhibition is 8.8% (inactive) in assay [1], 25.1% (inactive) in assay [3], 13.3% (inactive) in assay [7] and 23.8% (inactive) in assay [8]. Also, in assay [2], the inhibition of aggregation was 23.8% (inactive). The nuclei count was 81% in assay [2] and 103% in assay [3]. Also, the fluorescence slope in assay [4] is -0.571 (inactive); in assay [6], 0.00681 (inactive). In addition, the NADPH fluorescence slope in assay [5] was -7.1e-05 (inactive).

Turning to `CCn1c(CC(=O)Nc2cccc(OC)c2)nnc1SCC(=O)Nc1nccs1`, in assay [1], the cell count was determined as 835. Further, the inhibition in assay [1] is 4.3% (inactive); in assay [3], -129% (inactive); in assay [7], 4.04% (inactive); in assay [8], 21.5% (inactive). Besides, the inhibition of aggregation in assay [2] is 8.8% (inactive). For the same molecule, the nuclei count was determined as 103% in assay [2] and 112% in assay [3]. Also, the fluorescence slope was -0.545 (inactive) in assay [4] and 0.00415 (inactive) in assay [6]. In addition, in assay [5], the NADPH fluorescence slope is -3.8e-05 (inactive).

For `CS(=O)(=O)Nc1ccc(C(=O)NCc2ccc3c(c2)OCO3)cc1`, the cell count in assay [1] was found to be 409. The inhibition in assay [1] is -5.7% (inactive); in assay [3], -42.6% (inactive); in assay [7], 9.26% (inactive); in assay [8] it was 4.21% (inactive). In addition, the inhibition of aggregation in assay [2] is 16.6% (inactive). The nuclei count in assay [2] amounted to 66.5%; in assay [3] it was 108%. In addition, the fluorescence slope in assay [4] was -0.472 (inactive); in assay [6] it was 0.00561 (inactive). Besides, the NADPH fluorescence slope in assay [5] is -1.7e-05 (inactive).

On to `Cc1cc2c(nn1)CCC/C2=N\O`, for which the cell count in assay [1] is 350. In addition, the inhibition in assay [1] was 4.3% (inactive); in assay [3], 14.6% (inactive); in assay [7] it was 17.4% (inactive); in assay [8], 19.5% (inactive). Besides, the inhibition of aggregation in assay [2] was 9.7% (inactive). The nuclei count in assay [2] came to 99.1%; in assay [3], 110%. Further, the fluorescence slope in assay [4] is -0.552 (inactive); in assay [6] it was 0.00403 (inactive). Moreover, the NADPH fluorescence slope in assay [5] is 2.3e-05 (inactive).

Consider `COC(=O)c1sc(S(=O)(=O)Nc2ccc3cn[nH]c3c2)c(C(=O)OC)c1C`, for which the cell count in assay [1] came to 392. Moreover, the inhibition was 1% (inactive) in assay [1], -83.8% (inactive) in assay [3], 13.4% (inactive) in assay [7] and 31.2% (inactive) in assay [8]. The inhibition of aggregation in assay [2] is 23.4% (inactive). Moreover, the nuclei count in assay [2] amounted to 80%; in assay [3], 100%. For the same molecule, the fluorescence slope in assay [4] was -0.533 (inactive); in assay [6] it was 0.0043 (inactive). The NADPH fluorescence slope in assay [5] is 5.3e-06 (inactive).

Consider `C=CCSc1nnc(-c2ccccc2NC(C)=O)c(=O)[nH]1`, for which, in assay [1], the cell count is 765. Besides, the inhibition in assay [1] is -33.6% (inactive); in assay [3] it was -60.3% (inactive); in assay [7], -0.29% (inactive); in assay [8] it was 9.66% (inactive). For the same molecule, the inhibition of aggregation in assay [2] was 8% (inactive). In addition, the nuclei count was determined as 102% in assay [2] and 107% in assay [3]. In addition, the values for the fluorescence slope in assay [4] and in assay [6] were -0.468 (inactive) and 0.00542 (inactive), respectively. In addition, the NADPH fluorescence slope in assay [5] is -0.000277 (inactive).

`COc1ccccc1CN1CC(C(=O)N2CCN(c3ccc(F)cc3)CC2)CC1=O` (centres undefined): the cell count in assay [1] is 400. The inhibition in assay [1] was 72.8% (active); in assay [3], -19.6% (inactive); in assay [7] it was 16.3% (inactive); in assay [8], 7.05% (inactive). In addition, the inhibition of aggregation in assay [2] was -14.7% (inactive). For the same molecule, the nuclei count stood at 101% in assay [2] and 106% in assay [3]. For the same molecule, the results for the fluorescence slope in assay [4] and in assay [6] were -0.583 (inactive) and 0.00225 (inactive), respectively. The NADPH fluorescence slope in assay [5] is -4.4e-05 (inactive).

As for `Cc1cccc(-c2noc(CCC(=O)Nc3ccccc3)n2)c1`, in assay [1], the cell count is 430. The inhibition in assay [1] is 9.5% (inactive); in assay [3], 68.5% (inactive); in assay [7], -7.26% (inactive); in assay [8] it was -4.8% (inactive). For the same molecule, the inhibition of aggregation in assay [2] was 7.6% (inactive). In addition, the nuclei count in assay [2] amounted to 92.6%; in assay [3] it was 140%. For the same molecule, the results for the fluorescence slope in assay [4] and in assay [6] were -0.289 (inactive) and 0.00559 (inactive), respectively. Also, in assay [5], the NADPH fluorescence slope was -2.3e-05 (inactive).

Take `CCCCCn1c(=O)[nH]c2cc(C(=O)NCCN3CCOCC3)ccc2c1=O`: the cell count in assay [1] turned out to be 355. For the same molecule, the inhibition in assay [1] is -1% (inactive); in assay [3], -15.3% (inactive); in assay [7], 5.81% (inactive); in assay [8] it was 9.94% (inactive). Besides, in assay [2], the inhibition of aggregation is 18% (inactive). Besides, the nuclei count turned out to be 104% in assay [2] and 120% in assay [3]. In addition, the fluorescence slope was -0.323 (inactive) in assay [4] and 0.00658 (inactive) in assay [6]. Also, in assay [5], the NADPH fluorescence slope is -3.7e-05 (inactive).

On to `CCOc1ccc(C(c2nnnn2Cc2ccccc2)N2CCN(C(=O)c3ccco3)CC2)cc1` (centres undefined), for which the cell count in assay [1] was 621. In addition, the inhibition is -0.2% (inactive) in assay [1], 20% (inactive) in assay [3], -3.47% (inactive) in assay [7] and 9.07% (inactive) in assay [8]. Also, in assay [2], the inhibition of aggregation was -6.3% (inactive). Besides, the nuclei count in assay [2] came out at 101%; in assay [3] it was 104%. The fluorescence slope in assay [4] was -0.492 (inactive); in assay [6] it was 0.00546 (inactive). For the same molecule, the NADPH fluorescence slope in assay [5] is -2.2e-06 (inactive).

`CCCn1c(NCc2cc(C)ccc2O)nc2ccccc21`: the cell count in assay [1] worked out at 369. For the same molecule, the inhibition in assay [1] is 1.4% (inactive); in assay [3], -16.5% (inactive); in assay [7], 18.7% (inactive); in assay [8], 19.5% (inactive). In assay [2], the inhibition of aggregation is 4.3% (inactive). Also, the values for the nuclei count in assay [2] and in assay [3] were 82.1% and 49.2%, respectively. For the same molecule, the fluorescence slope is -0.522 (inactive) in assay [4] and 0.00499 (inactive) in assay [6]. Further, in assay [5], the NADPH fluorescence slope is 6.3e-06 (inactive).

As for `Cc1cc(C(=O)Nc2cccc(O)c2)c(C)o1`, in assay [1], the cell count is 477. Also, the inhibition in assay [1] was 9.9% (inactive); in assay [3], -76.5% (inactive); in assay [7] it was 0.52% (inactive); in assay [8], -20.8% (inactive). Further, the inhibition of aggregation in assay [2] was 2.6% (inactive). In addition, the nuclei count in assay [2] came to 78.5%; in assay [3], 112%. For the same molecule, the fluorescence slope was -0.566 (inactive) in assay [4] and 0.00709 (inactive) in assay [6]. Besides, the NADPH fluorescence slope in assay [5] was -5.1e-05 (inactive).

For the molecule `CCN(CC)S(=O)(=O)c1ccc(C(=O)Oc2ccc3c(c2)OCO3)cc1`, the cell count in assay [1] worked out at 603. Moreover, the inhibition in assay [1] is -8.9% (inactive); in assay [3], -19.8% (inactive); in assay [7] it was 1.83% (inactive); in assay [8], 9.42% (inactive). Also, the inhibition of aggregation in assay [2] was -5% (inactive). Also, the nuclei count in assay [2] amounted to 108%; in assay [3] it was 110%. In addition, the fluorescence slope was -0.477 (inactive) in assay [4] and 0.00717 (inactive) in assay [6]. The NADPH fluorescence slope in assay [5] was 1.4e-07 (inactive).

Regarding `CCOc1ccccc1Nc1ncnc2ccccc12`, the cell count in assay [1] worked out at 394. Moreover, the inhibition is 9.3% (inactive) in assay [1], -40.8% (inactive) in assay [3], 5.79% (inactive) in assay [7] and -12% (inactive) in assay [8]. Moreover, in assay [2], the inhibition of aggregation was 8% (inactive). For the same molecule, the nuclei count in assay [2] amounted to 93.2%; in assay [3], 120%. The fluorescence slope in assay [4] is -0.548 (inactive); in assay [6] it was 0.00457 (inactive). Also, the NADPH fluorescence slope in assay [5] is -1.6e-05 (inactive).
